From ChEMBL document CHEMBL1142048, “Design, synthesis and structure-activity relationship studies of hexahydropyrazinoquinolines as a novel class of potent and selective dopamine receptor 3 (D3) ligands” (Bioorg Med Chem Lett, 2005)

Assays:
D(3) dopamine receptor = D(3) dopamine receptor (Rattus norvegicus, UniProt P19020); test: biochemical
[1] = Binding affinity for D1-like [3H]-SCH- 23390 receptor was determined using caudate-putamen of adult male Spragueo?=Dawley rats; format: tissue-based, Rattus norvegicus
How it was run: (§1)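 Rat caudate-putamen membranes, adult male Sprague–Dawley. Buffer 50 mM Tris–HCl, 5 mM KCl, 2 mM MgCl2, 2 mM CaCl2, pH 7.4 at 23 °C. [3H]SCH 23390 0.3 nM, with nonspecific binding defined by 1 μM (+)-butaclamol. Compounds were dissolved in 100% EtOH up to 5 mM (stock).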

[2] = Binding affinity for D2-like [3H]spiperone receptor was determined using caudate-putamen of adult male Spragueo?=Dawley rats; format: tissue-based, Rattus norvegicus
How it was run: as §1, with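 “[3H]spiperone 0.2” for “[3H]SCH 23390 0.3”, “(stock). Ki was derived from the radioligand KD.” for “(stock).”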

D(3) dopamine receptor, sequence (P19020 whole entry): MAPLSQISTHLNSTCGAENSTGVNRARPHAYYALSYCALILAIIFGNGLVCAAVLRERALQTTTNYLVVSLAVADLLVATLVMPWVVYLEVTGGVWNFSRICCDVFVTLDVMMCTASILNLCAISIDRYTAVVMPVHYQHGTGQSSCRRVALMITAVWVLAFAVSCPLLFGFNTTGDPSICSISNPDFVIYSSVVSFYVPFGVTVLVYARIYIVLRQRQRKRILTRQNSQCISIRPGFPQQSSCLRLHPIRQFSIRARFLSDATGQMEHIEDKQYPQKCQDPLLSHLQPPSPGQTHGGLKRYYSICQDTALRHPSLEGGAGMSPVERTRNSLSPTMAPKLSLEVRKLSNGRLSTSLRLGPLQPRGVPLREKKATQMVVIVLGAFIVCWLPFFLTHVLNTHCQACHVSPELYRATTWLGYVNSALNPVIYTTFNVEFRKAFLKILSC

Row | SMILES | Ki (D(3) dopamine receptor) | Ki [1] | Ki [2]
1 | COc1ccc2c(c1)CCC1CN(CCCCNC(=O)c3ccc4ccccc4c3)CCN21 (stereo not drawn) | 244 nM | > 250000 nM | > 250000 nM
2 | O=C(NCCCN1CCN2c3ccccc3CCC2C1)c1ccc2ccccc2c1 (stereo not drawn) | 1540 nM | 153000 nM | 2440 nM
3 | O=C(NCCN1CCN2c3ccccc3CCC2C1)c1ccc(-c2ccccc2)cc1 (stereo not drawn) | 23000 nM | > 100000 nM | > 100000 nM
4 | COc1cccc2c1N1CCN(CCCCNC(=O)c3ccc4ccccc4c3)CC1CC2 (stereo not drawn) |  | 6050 nM | 258 nM
5 | O=C(CN1CCN2c3ccccc3CCC2C1)c1ccc(F)cc1 (stereo not drawn) | 7490 nM | 7950 nM | 3890 nM
6 | O=C(NCCCCN1CCN2c3ccccc3CCC2C1)c1ccc(-c2ccccc2)cc1 (stereo not drawn) | 22 nM | 258 nM | 220 nM
7 | O=C(CCN1CCN2c3ccccc3CCC2C1)c1ccc(F)cc1 (stereo not drawn) | 2750 nM | 8890 nM | 3640 nM
8 | COc1ccc2c(c1)N1CCN(CCCCNC(=O)c3ccc4ccccc4c3)CC1CC2 (stereo not drawn) | 45 nM | 5800 nM | 1120 nM
9 | COc1cccc2c1CCC1CN(CCCCNC(=O)c3ccc4ccccc4c3)CCN21 (stereo not drawn) | 5.8 nM | 4600 nM | 762 nM

The remaining compounds from weak to strong by Ki [1], led by results:

Row | Ki (D(3) dopamine receptor) | Ki [1] | Ki [2] | SMILES
10 | 381 nM | 2470 nM | 852 nM | O=C(CCCCN1CCN2c3ccccc3CCC2C1)c1ccc(F)cc1 (stereo not drawn)
11 | 1650 nM | 1220 nM | 1390 nM | O=C(NCCN1CCN2c3ccccc3CCC2C1)c1ccc2ccccc2c1 (stereo not drawn)
12 | 304 nM | 904 nM | 243 nM | O=C(CCCN1CCN2c3ccccc3CCC2C1)c1ccc(F)cc1 (stereo not drawn)
13 | 18 nM | 791 nM | 1570 nM | O=C(NCCCCN1CCN2c3ccccc3CCC2C1)c1ccc2ccccc2c1 (stereo not drawn)
14 |  | 636 nM | 162 nM | COc1ccccc1N1CCN(CCCCNC(=O)c2ccc3ccccc3c2)CC1 [BP-897]
15 | 2520 nM | 356 nM | 906 nM | O=C(NCCCN1CCN2c3ccccc3CCC2C1)c1ccc(-c2ccccc2)cc1 (stereo not drawn)
